Results: ChEMBL document CHEMBL1933058, “5-(2-amino-pyrimidin-4-yl)-1H-pyrrole and 2-(2-amino-pyrimidin-4-yl)-1,5,6,7-tetrahydro-pyrrolo[3,2-c]pyridin-4-one derivatives as new classes of selective and orally available Polo-like kinase 1 inhibitors” (Bioorg Med Chem Lett, 2012)
Active and inactive are the calls of the source. The rule behind the calls is not given here.

Experiments:
[1] = tested on: A2780; assay: Induction of apoptosis in human A2780 cells assessed as PARP cleavage at 5 uM after 24 hrs by Western blotting analysis; assay type: functional, cell-based
In short: (§1)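 A2780 cells were treated for 24 h at 0.05, 0.5 and 5 µM, with nocodazole as positive control. Lysates were immunoblotted for pSer10 histone H3, pThr199 nucleophosmin, cyclin B1, cyclin A, PARP cleavage and caspase 3 activation.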

[2] = tested on: A2780; assay: Induction of apoptosis in human A2780 cells assessed as caspase3 activation at 5 uM after 24 hrs by Western blotting analysis; assay type: functional, cell-based; in short: as §1
[3] = tested on: A2780; assay: Cell cycle arrest in human A2780 cells assessed as increase of phospho Ser10 histone H3 level after 24 hrs by Western blotting analysis; assay type: functional, cell-based; in short: as §1
[4] = tested on: A2780; assay: Cell cycle arrest in human A2780 cells assessed as increase of phospho Ser10 histone H3 level at 0.05 to 5 uM after 1 hr by Western blotting analysis; assay type: functional, cell-based
In short: (§2)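 A2780 cells got 1 h exposure at 0.05, 0.5 and 5 µM, with nocodazole-treated cells as comparator. Western blot was used to probe the PLK1 substrate marker pSer46 TCTP and the mitotic marker pSer10 histone H3.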

[5] = tested on: A2780; assay: Cell cycle arrest in human A2780 cells assessed as reduction of phospho Ser46 TCTP level at 0.05 to 5 uM after 1 hr by Western blotting analysis; assay type: functional, cell-based; in short: as §2
[6] = tested on: A2780; assay: Cell cycle arrest in human A2780 cells assessed as induction of phospho Thr199 nucleophosmin level after 24 hrs by Western blotting analysis; assay type: functional, cell-based; in short: as §1
[7] = tested on: A2780; assay: Cell cycle arrest in human A2780 cells assessed as accumulation at G2/M phase at 0.05 to 5 uM after 24 hrs by FACS analysis; assay type: functional, cell-based
In short: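 A2780 cells were exposed for 24 h to 0.05, 0.5 or 5 µM. Cell-cycle distribution was read by flow cytometry (FACS), scoring G2-M accumulation. Nocodazole-treated cells served as positive control.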

[8] = Half life in Nu/Nu Balb Harlan mouse at 10 mg/kg, iv; assay type: ADME, organism-based; set-up: dose 10 mg/kg, route intravenous; details: in vivo
In short: (§3)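 Male Balb Nu/Nu mice (Harlan) received a single 10 mg/kg intravenous dose, n = 3 animals per study. Vehicle was either trifluoroacetate salt in dextrose or free base in 50% PEG 400/glucosate, depending on compound. Parameters were reported as mean ± standard deviation.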

[9] = Clearance in Nu/Nu Balb Harlan mouse at 10 mg/kg, iv; assay type: ADME, organism-based; set-up: dose 10 mg/kg, route intravenous; details: in vivo; in short: as §3
[10] = Terminal half life in Nu/Nu Balb Harlan mouse at 10 mg/kg, po; assay type: ADME, organism-based; set-up: dose 10 mg/kg, route oral; details: in vivo, read-out: beta t1/2 (converted)
[11] = AUC (0 to infinity) in Nu/Nu Balb Harlan mouse at 10 mg/kg, iv; assay type: ADME, organism-based; set-up: time infinity, dose 10 mg/kg, route intravenous; details: plasma; in short: as §3
[12] = Oral bioavailability in Nu/Nu Balb Harlan mouse at 10 mg/kg; assay type: ADME, organism-based; details: in vivo
[13] = Cmax in Nu/Nu Balb Harlan mouse at 10 mg/kg, po; assay type: ADME, organism-based; set-up: dose 10 mg/kg, route oral; details: in vivo
[14] = Volume of distribution at steady state in Nu/Nu Balb Harlan mouse at 10 mg/kg, iv; assay type: ADME, organism-based; set-up: dose 10 mg/kg, route intravenous; details: in vivo, read-out: Vdss
[15] = AUC (0 to infinity) in Nu/Nu Balb Harlan mouse at 10 mg/kg, po; assay type: ADME, organism-based; set-up: time infinity, dose 10 mg/kg, route oral; details: plasma
[16] = target: Cyclin-dependent kinase 2/cyclin A (Homo sapiens, UniProt P24941); assay: Inhibition of CDK2/cyclin A; assay type: protein-complex assay
[17] = target: T1, Aurora kinase A (Homo sapiens, UniProt O14965); assay: Inhibition of Aurora-A
T1 sequence (O14965 whole entry): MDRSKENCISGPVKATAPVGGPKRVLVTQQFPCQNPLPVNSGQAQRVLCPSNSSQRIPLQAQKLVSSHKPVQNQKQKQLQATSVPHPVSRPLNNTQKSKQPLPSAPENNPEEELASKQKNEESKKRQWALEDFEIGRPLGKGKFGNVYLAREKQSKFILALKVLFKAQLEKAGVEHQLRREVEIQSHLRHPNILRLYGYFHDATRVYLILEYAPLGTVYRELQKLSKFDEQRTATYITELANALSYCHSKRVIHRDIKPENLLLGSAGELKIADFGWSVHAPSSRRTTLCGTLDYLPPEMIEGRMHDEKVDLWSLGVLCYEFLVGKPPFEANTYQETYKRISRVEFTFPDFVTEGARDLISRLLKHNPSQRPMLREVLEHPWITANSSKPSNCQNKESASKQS

[18] = tested on: A2780; assay: Antiproliferative activity against human A2780 cells; assay type: functional, cell-based
[19] = target: Serine/threonine-protein kinase PLK1 (Homo sapiens, UniProt P53350); assay: Inhibition of PLK1
[20] = target: Serine/threonine-protein kinase PLK3 (Homo sapiens, UniProt Q9H4B4); assay: Inhibition of PLK3
[21] = target: Serine/threonine-protein kinase PLK2 (Homo sapiens, UniProt Q9NYY3); assay: Inhibition of PLK2
Chain of Serine/threonine-protein kinase PLK2 (Q9NYY3 whole entry): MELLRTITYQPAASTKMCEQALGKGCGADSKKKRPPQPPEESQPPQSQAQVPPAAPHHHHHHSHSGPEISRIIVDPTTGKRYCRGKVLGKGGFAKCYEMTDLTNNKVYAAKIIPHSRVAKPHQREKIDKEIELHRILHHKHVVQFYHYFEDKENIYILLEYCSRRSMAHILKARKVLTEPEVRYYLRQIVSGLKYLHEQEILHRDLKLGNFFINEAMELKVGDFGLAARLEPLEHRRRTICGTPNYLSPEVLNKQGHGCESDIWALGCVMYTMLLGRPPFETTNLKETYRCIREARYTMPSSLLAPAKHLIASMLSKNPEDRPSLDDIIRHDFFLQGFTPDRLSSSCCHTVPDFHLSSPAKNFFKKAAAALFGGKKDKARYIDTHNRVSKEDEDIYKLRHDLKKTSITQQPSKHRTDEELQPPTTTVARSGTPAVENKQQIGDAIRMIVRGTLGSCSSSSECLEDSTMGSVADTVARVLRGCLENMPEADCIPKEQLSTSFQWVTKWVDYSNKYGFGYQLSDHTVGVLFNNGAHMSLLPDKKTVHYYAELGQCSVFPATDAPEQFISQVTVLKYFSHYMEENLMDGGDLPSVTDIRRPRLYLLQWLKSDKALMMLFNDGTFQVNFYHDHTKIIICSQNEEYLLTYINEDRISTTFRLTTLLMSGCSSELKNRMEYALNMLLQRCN

Chain of Serine/threonine-protein kinase PLK3 (Q9H4B4 whole entry): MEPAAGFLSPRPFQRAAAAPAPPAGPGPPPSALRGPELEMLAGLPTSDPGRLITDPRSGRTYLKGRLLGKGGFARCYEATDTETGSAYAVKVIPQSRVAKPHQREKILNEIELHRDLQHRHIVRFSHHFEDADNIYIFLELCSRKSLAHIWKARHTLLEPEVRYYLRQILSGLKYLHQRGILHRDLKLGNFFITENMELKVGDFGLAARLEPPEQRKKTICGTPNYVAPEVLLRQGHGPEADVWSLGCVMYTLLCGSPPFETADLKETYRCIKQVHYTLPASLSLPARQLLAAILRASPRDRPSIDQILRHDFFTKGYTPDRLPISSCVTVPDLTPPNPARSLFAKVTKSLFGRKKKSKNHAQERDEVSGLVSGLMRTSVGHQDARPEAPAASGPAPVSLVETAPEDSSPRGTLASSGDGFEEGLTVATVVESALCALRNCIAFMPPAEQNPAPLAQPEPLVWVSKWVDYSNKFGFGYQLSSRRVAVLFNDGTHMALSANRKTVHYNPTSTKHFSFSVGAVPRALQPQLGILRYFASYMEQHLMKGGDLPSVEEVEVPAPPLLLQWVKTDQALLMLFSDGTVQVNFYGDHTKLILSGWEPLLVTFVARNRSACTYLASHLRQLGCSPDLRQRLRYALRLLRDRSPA
Chain of Serine/threonine-protein kinase PLK1 (P53350 whole entry): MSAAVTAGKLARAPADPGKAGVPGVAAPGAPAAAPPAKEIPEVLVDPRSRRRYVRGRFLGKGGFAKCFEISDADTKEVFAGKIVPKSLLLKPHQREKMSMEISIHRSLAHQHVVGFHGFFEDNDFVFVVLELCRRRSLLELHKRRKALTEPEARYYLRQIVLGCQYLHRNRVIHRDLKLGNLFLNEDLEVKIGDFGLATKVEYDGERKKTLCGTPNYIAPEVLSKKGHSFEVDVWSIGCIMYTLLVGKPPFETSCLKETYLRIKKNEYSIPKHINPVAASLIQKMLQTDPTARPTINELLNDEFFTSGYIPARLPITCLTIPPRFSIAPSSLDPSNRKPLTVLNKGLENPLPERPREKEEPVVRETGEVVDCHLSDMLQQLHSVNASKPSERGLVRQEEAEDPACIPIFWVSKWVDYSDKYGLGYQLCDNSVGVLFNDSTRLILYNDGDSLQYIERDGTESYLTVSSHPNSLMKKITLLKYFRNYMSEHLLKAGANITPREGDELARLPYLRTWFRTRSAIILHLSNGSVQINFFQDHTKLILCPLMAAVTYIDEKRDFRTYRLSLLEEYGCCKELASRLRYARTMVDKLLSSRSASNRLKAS

IC50 [16] [nM] | IC50 [17] [nM] | IC50 [18] [nM] | IC50 [19] [nM] | IC50 [20] [nM] | IC50 [21] [nM] | SMILES | other results
> 10000 | > 10000 | 109 | 18 | > 10000 | > 10000 | CN1CCN(c2ccc(OC(F)(F)F)c(Nc3nccc(-c4cc(C(N)=O)cn4CC(F)(F)F)n3)c2)CC1 | 
> 10000 | > 10000 | 610 | 18 | > 10000 | > 10000 | Cn1cc(C(N)=O)cc1-c1ccnc(Nc2cc(N3CCNCC3)ccc2OC(F)(F)F)n1 | 

More lines, now with the values behind:

SMILES | IC50 [16] [nM] | IC50 [17] [nM] | IC50 [18] [nM] | IC50 [19] [nM] | IC50 [20] [nM] | IC50 [21] [nM] | other results
CN1CCN(c2ccc(OC(F)(F)F)c(Nc3nccc(-c4cc(C(N)=O)cn4C)n3)c2)CC1 |  |  |  |  |  |  | Activity [1]: Active; Activity [2]: Active; Activity [3]: Dose-dependent effect; Activity [4]: Active; Activity [5]: Active; Activity [6]: Dose-dependent effect; Activity [7]: Active
CN1CCN(c2ccc(OC(F)(F)F)c(Nc3nccc(-c4cc(C(N)=O)cn4C)n3)c2)CC1.O=C(O)C(F)(F)F |  |  |  |  |  |  | half-life [8]: 0.65 h; clearance [9]: 74.7 mL/min/kg; half-life [10]: 1.7 h; AUC(0-inf) [11]: 5.41 µM·h; bioavailability [12]: 36%; Cmax [13]: 760 nM; Vd [14]: 2.5 L/kg; AUC(0-inf) [15]: 1.92 µM·h
CN1CCN(c2ccc(OC(F)(F)F)c(Nc3nccc(-c4cc5c(n4CCO)CCNC5=O)n3)c2)CC1 | > 10000 | > 10000 | 722 | 102 | > 10000 | > 10000 | 
Nc1nccc(-c2cc3c([nH]2)CCNC3=O)n1 | 219 | > 10000 | 1530 | 1130 |  |  | 
